How the values were obtained:
[1] = tested on: ASI(+)RyR1-expressing dyspedic myotubes; assay: Intracellular Ca2+ measurement; assay type: cell-based, mice; details: 500μM, 45s application (Fig. 2)
Summary of the method: (§1)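 RyR1-null mouse myotubes in primary culture; nuclear cDNA injection where applicable, expressing cells marked by co-injected cherry red cDNA (0.005μg/μl). Loaded 25min at room temperature with 5μM fura-FF AM in HEPES Ringer's, pH7.4. Ratio 340/380nm (510nm emission) every 350ms. Sequence: 500μM 4-cmc for 45s, 60s wash, zero-Ca²⁺ ICE for 120s, then 10mM Ca²⁺ plus 10μM ionomycin. Peak responses compared by ANOVA/Dunnett's test.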

[2] = tested on: non-expressing dyspedic (RyR1-null) myotubes; assay: Intracellular Ca2+ measurement; assay type: cell-based, mice; details: 500μM (Fig. 2B)
Summary of the method: as §1

[3] = tested on: ASI(-)RyR1-expressing dyspedic myotubes; assay: Intracellular Ca2+ measurement; assay type: cell-based, mice; details: 500μM, 45s application (Fig. 2)
Summary of the method: as §1

[4] = tested on: native skeletal muscle RyR1; assay: [3H]ryanodine binding to SR vesicles; assay type: biochemical; details: for Ryanodine binding: mean ±SEM, SEM
[5] = low to moderate affinity Ca2+ dye; stated property, no reference given; cited from earlier work
native RyR1 = assay: Single channel recording in lipid bilayers; assay type: biochemical; details: for effect on RyR1 channel activity (open probability), in words: n=3 (Fig. 6)
Summary of the method: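 Native RyR1 vesicles fused into lipid bilayers. After incorporation, cis contained 230mM CsCH₃O₃S, 20mM CsCl, 10mM TES, 500mM mannitol, 100μM free Ca²⁺, pH7.4; trans was made symmetrical at 230mM CsCH₃O₃S. Potential alternated between -40 and +40mV every 30s. Open probability from one to two 30s periods, with threshold ~20% of maximal conductance. Control, then 100μM peptide; n=3.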

[6] = tested on: native skeletal muscle RyR1; assay: Ca2+ release from SR vesicles; assay type: biochemical
Summary of the method: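 SR vesicles in 100mM KH₂PO₄ (pH7), 4mM MgCl₂, 1mM Na₂ATP, 0.5mM antipyrylazo III; extravesicular Ca²⁺ followed as OD at 710nm. Additions in sequence: 1μM thapsigargin, then peptide, then 5μM ruthenium red, then 1.5μg/ml A23187. n=3; paired or unpaired Student's t-test, P<0.05.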

[7] = substance alone, 10μM Ca2+, versus control, n=3 (Fig. 5A, 7)

Question: Which results are given for `Cc1cc(O)ccc1Cl` [4-cmc, 4-chloro-m-cresol]?
Answer: effect on intracellular Ca2+, in words [1]: rapid increase; effect on intracellular Ca2+, in words [2]: not in non-expressing dyspedic myotubes; effect on intracellular Ca2+, in words [3]: rapid increase

Question: Which “effect on [3H]ryanodine binding, in words” value [4, 7] does the source give for `Cn1c(=O)c2c(ncn2C)n(C)c1=O` [Caffeine, caffeine, reference compound] here?
Answer: The value was “significantly increases”.

Question: With `CC(=O)OCOC(=O)CN(CC(=O)OCOC(C)=O)c1cc2oc(-c3ncc(C(=O)OCOC(C)=O)o3)cc2cc1OCCOc1c(N(CC(=O)OCOC(C)=O)CC(=O)OCOC(C)=O)ccc(F)c1F` [fura-FF] as the compound, how does the Kd [5] read?
Answer: The Kd was 5.5 µM.

Question: What does the source list for “^3471TADSKSKMAK-----------SGGSDQERTAAKLRG^3500 [ASI(mutant)]”?
Answer: effect on channel activity, in words (native RyR1; data not shown): no effect; effect on Ca2+ release from SR vesicles, in words ([6]; 10μM peptide, n=3 (Fig. 5E)): did not increase; effect on initial Ca2+ release from SR vesicles, in words ([6]; 100μM peptide, n=3 (Fig. 5C-E)): small increase; effect on [3H]ryanodine binding, in words [4, 7]: only marginally increased

Question: For “^3471TADSKSKMAK-----------SGGSDQERTKKKRRG^3500 [ASI(-)]”, which “effect on RyR1 channel activity (open probability), in words” value (native RyR1; +40mV, 100μM peptide) is on record?
Answer: The value was “significant inhibition”.

Question: What about the “effect on RyR1 channel activity (open probability), in words” value (native RyR1; -40mV) of the same compound?
Answer: The value was “significant activation”.

Question: And the “effect on Ca2+ release from SR vesicles, in words” value ([6]; initial rate, peptide minus thapsigargin, n=3 (Fig. 5B&E))?
Answer: The value was “significantly increased”.

Question: What about the “effect on [3H]ryanodine binding if channels first activated by 100μM peptide A, in words” value ([4]; 10μM Ca2+, competition (Fig. 7A&B)) of the same compound?
Answer: Its value is “failed to significantly increase”.

Question: What about the “[3H]ryanodine binding achievable” value ([4]; 10μM caffeine plus 100μM peptide, 10μM Ca2+ (Fig. 7C)) of the same compound?
Answer: Its value is > 250 % control.

Question: And the “effect on [3H]ryanodine binding, in words” value ([4]; 100μM peptide, [Ca2+] ≥10μM, n=3 (Fig. 8A))?
Answer: Its value is “significantly increased”.

Question: And the Ryanodine binding ([4]; 500μM ASI(-) plus 100μM DP4)?
Answer: Its Ryanodine binding is 339±32 % control.

Question: And the Ryanodine binding ([4]; 500μM peptide alone, SR vesicles, 37°C, 15nM [3H]ryanodine)?
Answer: The Ryanodine binding was 190±1 % of control.

Question: What about the “effect on [3H]ryanodine binding, in words” value [4, 7] of the same compound?
Answer: Its value is “significantly increased”.

— article PMC2743929 (Cell calcium, 2009)
